In ChEMBL document CHEMBL4028872, “Structure-Activity Relationship, Pharmacological Characterization, and Molecular Modeling of Noncompetitive Inhibitors of the Betaine/γ-Aminobutyric Acid Transporter 1 (BGT1)” (J Med Chem, 2017) one finds IC50 data, which are given here for 19 molecules.

pIC50: −log10 of the molar value. Bounds are passed on as bounds.

In one assay the target is Sodium- and chloride-dependent GABA transporter 1 (Homo sapiens, UniProt P30531). The assay is classed as cell-based. The note with it: read-out: IC50.
Chain of Sodium- and chloride-dependent GABA transporter 1 (P30531 whole entry): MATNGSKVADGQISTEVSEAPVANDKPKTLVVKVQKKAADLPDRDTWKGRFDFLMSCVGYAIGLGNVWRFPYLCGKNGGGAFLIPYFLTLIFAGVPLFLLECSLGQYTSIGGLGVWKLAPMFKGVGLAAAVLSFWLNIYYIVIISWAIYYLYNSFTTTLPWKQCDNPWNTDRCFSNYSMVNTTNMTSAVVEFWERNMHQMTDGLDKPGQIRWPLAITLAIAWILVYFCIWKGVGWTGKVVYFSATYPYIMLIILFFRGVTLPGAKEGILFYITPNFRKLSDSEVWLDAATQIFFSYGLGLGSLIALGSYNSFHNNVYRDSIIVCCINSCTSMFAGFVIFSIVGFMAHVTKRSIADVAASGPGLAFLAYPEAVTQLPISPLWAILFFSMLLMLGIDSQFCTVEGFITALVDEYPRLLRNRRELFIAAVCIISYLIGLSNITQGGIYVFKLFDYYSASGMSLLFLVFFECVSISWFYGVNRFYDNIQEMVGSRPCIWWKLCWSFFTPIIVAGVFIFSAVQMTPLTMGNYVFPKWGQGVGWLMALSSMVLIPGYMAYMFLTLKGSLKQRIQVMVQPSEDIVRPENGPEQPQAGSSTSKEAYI
As for `CN1CCC(NC(=O)c2ccc(Cl)cc2Cl)CC1`, the pIC50 was below 3.00.
Still for that read-out and setting: the value for `CCCN1CCC(NC(=O)c2ccc(Cl)cc2Cl)CC1` was below 3.00.
Still for that read-out and setting: the value for `O=C(NC1CCN(Cc2ccc3ccccc3n2)CC1)c1ccc(Cl)cc1Cl` was below 4.30; that for `COc1cccc(C(=O)NC2CCN(Cc3ccccc3)CC2)c1OC` was below 3.30; that for `O=C(NC1CCN(Cc2ccc([N+](=O)[O-])cc2)CC1)c1ccc(Cl)cc1Cl` was below 4.00.
With `O=C(NC1CCN(Cc2ccccc2[N+](=O)[O-])CC1)c1ccc(Cl)cc1Cl`, the pIC50 is below 4.00.
In the case of `O=C(NC1CCN(Cc2ccccn2)CC1)c1ccc(Cl)cc1Cl`, the pIC50 is below 3.00.
Still for that read-out and setting: the figure for `O=C(CN1CCC(NC(=O)c2ccc(Cl)cc2Cl)CC1)c1ccccc1` is below 4.00; for `O=C(NC1CCNCC1)c1ccc(Cl)cc1Cl` it is below 3.00; for `O=C(NC1CCN(Cc2ccc(I)cc2)CC1)c1ccc(Cl)cc1Cl` it is below 4.00.
For `CC(C)(C)OC(=O)CN1CCC(NC(=O)c2ccc(Cl)cc2Cl)CC1`, the pIC50 is below 3.00.
`CCOc1ccccc1C(=O)NC1CCN(Cc2ccccc2)CC1`: the negative-log IC50 (pIC50) is below 3.30.
On the same count and under the same terms, the figure for `N#CCCCN1CCC(NC(=O)c2ccc(Cl)cc2Cl)CC1` is below 3.00; for `C#CCN1CCC(NC(=O)c2ccc(Cl)cc2Cl)CC1` it is below 3.00.
Same read-out and setting: the figure for `O=C(NC1CCN(C/C=C/c2ccccc2)CC1)c1ccc(Cl)cc1Cl` is below 4.00; for `O=C(O)CN1CCC(NC(=O)c2ccc(Cl)cc2Cl)CC1` it is below 3.00.
The same measure, in the same setting: the figure for `COC(=O)c1ccc(CN2CCC(NC(=O)c3ccc(Cl)cc3Cl)CC2)cc1` is below 4.00.
For the molecule `N#Cc1ccccc1CN1CCC(NC(=O)c2ccc(Cl)cc2Cl)CC1`, the pIC50 is below 4.30.
The same measure, in the same setting: the figure for `CC(C)C(=O)NC1CCN(Cc2ccccc2)CC1` is below 3.00.

In a further assay the target is T1, Sodium- and chloride-dependent betaine transporter (Homo sapiens, UniProt P48065).
T1 sequence (P48065 whole entry): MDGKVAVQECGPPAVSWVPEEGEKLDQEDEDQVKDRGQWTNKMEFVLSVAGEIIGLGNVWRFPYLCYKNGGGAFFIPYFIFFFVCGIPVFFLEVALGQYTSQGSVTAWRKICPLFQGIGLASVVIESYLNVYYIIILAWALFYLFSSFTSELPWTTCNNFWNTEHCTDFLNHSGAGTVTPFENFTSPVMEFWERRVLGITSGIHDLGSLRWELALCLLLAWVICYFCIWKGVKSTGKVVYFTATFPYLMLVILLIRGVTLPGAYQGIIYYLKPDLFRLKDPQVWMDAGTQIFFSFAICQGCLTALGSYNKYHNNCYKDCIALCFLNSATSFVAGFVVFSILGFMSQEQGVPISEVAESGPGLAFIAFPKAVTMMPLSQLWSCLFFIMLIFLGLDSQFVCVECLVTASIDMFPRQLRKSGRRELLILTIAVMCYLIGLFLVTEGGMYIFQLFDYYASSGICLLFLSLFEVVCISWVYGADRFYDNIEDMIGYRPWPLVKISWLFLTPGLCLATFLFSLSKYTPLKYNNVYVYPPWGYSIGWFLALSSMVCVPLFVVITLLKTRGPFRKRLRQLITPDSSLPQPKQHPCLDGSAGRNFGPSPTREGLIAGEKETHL
In words: Inhibition of human BGT1 expresses in tsA201 cells assessed as reduction in [3H]GABA uptake after 3 mins by scintillation counting method. The assay is classed as cell-based. The note with it: read-out: IC50. Put shortly: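 tsA201 cells transiently transfected with wild-type or mutant human BGT1 (PolyFect) were plated about 24 h before assay. Three ice-cold washes followed, then scintillation counting.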
`CN1CCC(NC(=O)c2ccc(Cl)cc2Cl)CC1`: the pIC50 was below 3.00.
Same read-out and setting: the value for `CCCN1CCC(NC(=O)c2ccc(Cl)cc2Cl)CC1` was below 3.00; that for `O=C(NC1CCN(Cc2ccc3ccccc3n2)CC1)c1ccc(Cl)cc1Cl` was below 4.30; that for `COc1cccc(C(=O)NC2CCN(Cc3ccccc3)CC2)c1OC` was 4.04.
As for `O=C(NC1CCN(Cc2ccc([N+](=O)[O-])cc2)CC1)c1ccc(Cl)cc1Cl`, the pIC50 was below 4.00.
Still for that read-out and setting: the figure for `O=C(NC1CCN(Cc2ccccc2[N+](=O)[O-])CC1)c1ccc(Cl)cc1Cl` is below 4.00; for `O=C(NC1CCN(Cc2ccccn2)CC1)c1ccc(Cl)cc1Cl` it is below 3.00.
Take `O=C(CN1CCC(NC(=O)c2ccc(Cl)cc2Cl)CC1)c1ccccc1`: the pIC50 was below 4.00.
As to `O=C(NC1CCNCC1)c1ccc(Cl)cc1Cl`, the pIC50 is below 3.00.
Same read-out and setting: the figure for `O=C(NC1CCN(Cc2ccc(I)cc2)CC1)c1ccc(Cl)cc1Cl` is below 4.00; for `CC(C)(C)OC(=O)CN1CCC(NC(=O)c2ccc(Cl)cc2Cl)CC1` it is below 3.00; for `CCOc1ccccc1C(=O)NC1CCN(Cc2ccccc2)CC1` it is 3.74.
Same read-out and setting: the figure for `N#CCCCN1CCC(NC(=O)c2ccc(Cl)cc2Cl)CC1` is below 3.00.
Same read-out and setting: the value for `C#CCN1CCC(NC(=O)c2ccc(Cl)cc2Cl)CC1` was below 3.00; that for `O=C(NC1CCN(C/C=C/c2ccccc2)CC1)c1ccc(Cl)cc1Cl` was below 4.00; that for `O=C(O)CN1CCC(NC(=O)c2ccc(Cl)cc2Cl)CC1` was below 3.00.
On to `COC(=O)c1ccc(CN2CCC(NC(=O)c3ccc(Cl)cc3Cl)CC2)cc1`, for which the pIC50 is below 4.00.
Same read-out and setting: the value for `N#Cc1ccccc1CN1CCC(NC(=O)c2ccc(Cl)cc2Cl)CC1` was below 4.30; that for `CC(C)C(=O)NC1CCN(Cc2ccccc2)CC1` was below 3.00.

The target in a further assay is T2, Sodium- and chloride-dependent GABA transporter 2 (Homo sapiens, UniProt Q9NSD5).
T2 sequence (Q9NSD5 whole entry): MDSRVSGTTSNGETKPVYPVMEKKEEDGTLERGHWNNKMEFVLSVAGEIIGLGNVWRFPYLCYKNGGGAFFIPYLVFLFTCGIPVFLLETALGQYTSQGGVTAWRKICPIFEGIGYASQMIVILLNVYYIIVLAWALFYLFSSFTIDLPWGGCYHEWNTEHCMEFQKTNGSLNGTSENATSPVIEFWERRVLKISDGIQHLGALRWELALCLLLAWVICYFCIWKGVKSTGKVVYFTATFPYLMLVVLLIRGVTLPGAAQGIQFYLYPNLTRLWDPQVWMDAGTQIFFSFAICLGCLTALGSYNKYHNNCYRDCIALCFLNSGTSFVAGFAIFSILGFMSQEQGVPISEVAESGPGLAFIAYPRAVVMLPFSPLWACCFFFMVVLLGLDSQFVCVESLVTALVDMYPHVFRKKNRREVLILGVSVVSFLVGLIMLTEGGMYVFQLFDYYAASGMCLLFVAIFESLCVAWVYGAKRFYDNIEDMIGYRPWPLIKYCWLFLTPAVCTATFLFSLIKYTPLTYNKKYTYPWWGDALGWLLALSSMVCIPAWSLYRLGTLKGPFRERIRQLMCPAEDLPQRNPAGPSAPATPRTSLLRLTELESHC
As to the kind of experiment: Inhibition of human GAT2 expresses in tsA201 cells assessed as reduction in [3H]GABA uptake after 3 mins by scintillation counting method. To be noted: read-out: IC50. The assay is classed as cell-based. Put shortly: (§1)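 Wild-type human GAT transiently expressed in tsA201 cells via pcDNA5/FRT and PolyFect. Uptake of 30 nM [3H]GABA was run for 3 min at 37 °C in HBSS/20 mM HEPES with 1 mM CaCl2 and 1 mM MgCl2, pH 7.4, across a range of test concentrations. Ice-cold washes were followed by scintillation counting. IC50 was obtained by sigmoidal variable-slope fitting, reported as mean pIC50 ± S.E.M.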
As to `CN1CCC(NC(=O)c2ccc(Cl)cc2Cl)CC1`, the pIC50 is below 3.00.
Still for that read-out and setting: the figure for `CCCN1CCC(NC(=O)c2ccc(Cl)cc2Cl)CC1` is below 3.00; for `O=C(NC1CCN(Cc2ccc3ccccc3n2)CC1)c1ccc(Cl)cc1Cl` it is below 4.30; for `COc1cccc(C(=O)NC2CCN(Cc3ccccc3)CC2)c1OC` it is below 3.30.
Still for that read-out and setting: the figure for `O=C(NC1CCN(Cc2ccc([N+](=O)[O-])cc2)CC1)c1ccc(Cl)cc1Cl` is below 4.00; for `O=C(NC1CCN(Cc2ccccc2[N+](=O)[O-])CC1)c1ccc(Cl)cc1Cl` it is below 4.00.
On to `O=C(NC1CCN(Cc2ccccn2)CC1)c1ccc(Cl)cc1Cl`, for which the pIC50 is below 3.00.
Consider `O=C(CN1CCC(NC(=O)c2ccc(Cl)cc2Cl)CC1)c1ccccc1`, for which the pIC50 was below 4.00.
In the case of `O=C(NC1CCNCC1)c1ccc(Cl)cc1Cl`, the pIC50 was below 3.00.
Still for that read-out and setting: the value for `O=C(NC1CCN(Cc2ccc(I)cc2)CC1)c1ccc(Cl)cc1Cl` was below 4.00; that for `CC(C)(C)OC(=O)CN1CCC(NC(=O)c2ccc(Cl)cc2Cl)CC1` was below 3.00; that for `CCOc1ccccc1C(=O)NC1CCN(Cc2ccccc2)CC1` was below 3.30.
Same read-out and setting: the value for `N#CCCCN1CCC(NC(=O)c2ccc(Cl)cc2Cl)CC1` was below 3.00; that for `C#CCN1CCC(NC(=O)c2ccc(Cl)cc2Cl)CC1` was below 3.00; that for `O=C(NC1CCN(C/C=C/c2ccccc2)CC1)c1ccc(Cl)cc1Cl` was below 4.00.
Same read-out and setting: the value for `O=C(O)CN1CCC(NC(=O)c2ccc(Cl)cc2Cl)CC1` was below 3.00.
Regarding `COC(=O)c1ccc(CN2CCC(NC(=O)c3ccc(Cl)cc3Cl)CC2)cc1`, the pIC50 was below 4.00.
Same read-out and setting: the value for `N#Cc1ccccc1CN1CCC(NC(=O)c2ccc(Cl)cc2Cl)CC1` was below 4.30; that for `CC(C)C(=O)NC1CCN(Cc2ccccc2)CC1` was below 3.00.

The target of a further assay is T3, Sodium- and chloride-dependent GABA transporter 3 (Homo sapiens, UniProt P48066).
T3 sequence (P48066 whole entry): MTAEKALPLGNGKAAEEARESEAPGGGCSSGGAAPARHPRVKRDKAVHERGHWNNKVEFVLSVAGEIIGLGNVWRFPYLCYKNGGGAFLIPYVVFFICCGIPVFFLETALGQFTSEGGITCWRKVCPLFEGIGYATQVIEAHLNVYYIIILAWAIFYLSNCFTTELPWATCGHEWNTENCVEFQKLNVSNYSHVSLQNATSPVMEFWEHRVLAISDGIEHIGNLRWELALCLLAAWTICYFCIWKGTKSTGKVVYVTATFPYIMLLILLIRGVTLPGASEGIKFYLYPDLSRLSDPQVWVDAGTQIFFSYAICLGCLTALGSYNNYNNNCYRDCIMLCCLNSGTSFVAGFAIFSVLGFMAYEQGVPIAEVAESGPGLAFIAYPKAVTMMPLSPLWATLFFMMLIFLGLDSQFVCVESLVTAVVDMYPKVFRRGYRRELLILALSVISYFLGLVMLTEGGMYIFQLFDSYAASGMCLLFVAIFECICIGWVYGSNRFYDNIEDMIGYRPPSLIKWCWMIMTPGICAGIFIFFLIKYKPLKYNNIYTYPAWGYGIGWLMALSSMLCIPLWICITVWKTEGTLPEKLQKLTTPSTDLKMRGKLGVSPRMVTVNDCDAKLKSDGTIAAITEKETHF
As to the kind of experiment: Inhibition of human GAT3 expresses in tsA201 cells assessed as reduction in [3H]GABA uptake after 3 mins by scintillation counting method. The assay is classed as cell-based. The note with it: read-out: IC50. Put shortly: as §1
As for `CN1CCC(NC(=O)c2ccc(Cl)cc2Cl)CC1`, the pIC50 is below 3.00.
Still for that read-out and setting: the figure for `CCCN1CCC(NC(=O)c2ccc(Cl)cc2Cl)CC1` is below 3.00; for `O=C(NC1CCN(Cc2ccc3ccccc3n2)CC1)c1ccc(Cl)cc1Cl` it is below 4.30.
Same read-out and setting: the value for `COc1cccc(C(=O)NC2CCN(Cc3ccccc3)CC2)c1OC` was below 3.30; that for `O=C(NC1CCN(Cc2ccc([N+](=O)[O-])cc2)CC1)c1ccc(Cl)cc1Cl` was below 4.00.
Same read-out and setting: the value for `O=C(NC1CCN(Cc2ccccc2[N+](=O)[O-])CC1)c1ccc(Cl)cc1Cl` was below 4.00.
For the molecule `O=C(NC1CCN(Cc2ccccn2)CC1)c1ccc(Cl)cc1Cl`, the pIC50 is below 3.00.
As to `O=C(CN1CCC(NC(=O)c2ccc(Cl)cc2Cl)CC1)c1ccccc1`, the pIC50 is below 4.00.
Same read-out and setting: the figure for `O=C(NC1CCNCC1)c1ccc(Cl)cc1Cl` is below 3.00; for `O=C(NC1CCN(Cc2ccc(I)cc2)CC1)c1ccc(Cl)cc1Cl` it is below 4.00.
For the molecule `CC(C)(C)OC(=O)CN1CCC(NC(=O)c2ccc(Cl)cc2Cl)CC1`, the pIC50 is below 3.00.
Still for that read-out and setting: the value for `CCOc1ccccc1C(=O)NC1CCN(Cc2ccccc2)CC1` was below 3.30.
On the same count and under the same terms, the figure for `N#CCCCN1CCC(NC(=O)c2ccc(Cl)cc2Cl)CC1` is below 3.00.
Same read-out and setting: the value for `C#CCN1CCC(NC(=O)c2ccc(Cl)cc2Cl)CC1` was below 3.00; that for `O=C(NC1CCN(C/C=C/c2ccccc2)CC1)c1ccc(Cl)cc1Cl` was below 4.00.
On to `O=C(O)CN1CCC(NC(=O)c2ccc(Cl)cc2Cl)CC1`, for which the pIC50 is below 3.00.
The same measure, in the same setting: the value for `COC(=O)c1ccc(CN2CCC(NC(=O)c3ccc(Cl)cc3Cl)CC2)cc1` was below 4.00; that for `N#Cc1ccccc1CN1CCC(NC(=O)c2ccc(Cl)cc2Cl)CC1` was below 4.30; that for `CC(C)C(=O)NC1CCN(Cc2ccccc2)CC1` was below 3.00.

Broadly, the pIC50 is the IC50 on a negative log10 scale, so that one unit is a factor of ten.
